Reference: ChEMBL document CHEMBL4837217, “Design, synthesis, in vitro and in vivo biological evaluation of pyranone-piperazine analogs as potent antileishmanial agents” (Eur J Med Chem, 2021)
Activity calls are given as the source filed them. No cut-off for these calls is given here.

Key:
[1] = tested on: Leishmania donovani; assay: Antileishmanial activity against log phase of Leishmania donovani MHOM/IN/80/Dd8 promastigotes assessed as reduction in cell viability at 50 uM incubated for 72 hrs by MTT assay; format: functional
Outline: (§1)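 Log-phase luciferase-transfected L. donovani Dd8 promastigotes (M199 + 10% FBS, 24 °C) treated with compounds at 25 and 50 µM in DMSO, with 0.1% DMSO vehicle control. After 72 h, MTT added 4 h. Formazan dissolved in DMSO, read at 570 nm. Percent inhibition reported as mean ± SD of at least three independent experiments in replicate.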

[2] = tested on: Leishmania donovani; assay: Antileishmanial activity against log phase of Leishmania donovani MHOM/IN/80/Dd8 promastigotes assessed as reduction in cell viability at 25 uM incubated for 72 hrs by MTT assay; format: functional; outline: as §1
[3] = tested on: Leishmania donovani; assay: Antileishmanial activity against amastigote stage of Leishmania donovani MHOM/IN/80/Dd8 harboring luciferase gene infected in mouse J774 cells assessed as parasite growth inhibition at 25 uM incubated for 72 hrs by Steady-Glo reagent based luciferase assay; format: functional; conditions: for inhibition at 25 µM: MHOM/IN/80/Dd8, J774
Outline: (§2)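 J774 murine macrophages, 4 × 10⁴ cells/well in RPMI with 10% FBS for 24 h, are infected for 24 h at 37 °C, 5% CO₂ with stationary-phase luciferase-transfected L. donovani Dd8 promastigotes at a 1:8 macrophage:parasite ratio. Compounds are dissolved in DMSO. Luminescence is read after Steady-Glo is added in PBS. IC₅₀ is taken from a four-parameter Hill nonlinear regression. Miltefosine is the reference.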

[4] = tested on: Leishmania donovani; assay: Antileishmanial activity against amastigote stage of Leishmania donovani MHOM/IN/80/Dd8 harboring luciferase gene infected in mouse J774 cells assessed as parasite growth inhibition at 50 uM incubated for 72 hrs by Steady-Glo reagent based luciferase assay; format: functional; conditions: for inhibition at 50 µM: MHOM/IN/80/Dd8, J774; outline: as §2
[5] = tested on: Leishmania donovani; assay: Antileishmanial activity against amastigote stage of Leishmania donovani MHOM/IN/80/Dd8 harboring luciferase gene infected in mouse J774 cells assessed as parasite growth inhibition incubated for 72 hrs by Steady-Glo reagent based luciferase assay; format: functional, organism-based; conditions: MHOM/IN/80/Dd8, J774, 72 h; outline: as §2
[6] = tested on: Leishmania donovani; assay: Antileishmanial activity against Leishmania donovani promastigotes assessed as parasite growth inhibition incubated for 72 hrs by Alamar Blue assay; format: functional, organism-based

SMILES	inhibition at 50 µM [1]	inhibition at 25 µM [2]	inhibition at 25 µM [3]	inhibition at 50 µM [4]	inhibition [2]	IC50 [5]	IC50 [6]	inhibition [3]	inhibition [4]
N#Cc1c(N2CCN(c3ccccc3Cl)CC2)cc(-c2ccc(Cl)cc2)oc1=O	58.3%	55.2%	73.1%	71%	–	–	–	–	–
N#Cc1c(N2CCN(c3ccccc3O)CC2)cc(-c2ccc(Br)cc2)c2c1CCSC2	33.3%	–	71%	83.3%	inactive	–	–	–	–
N#Cc1c(N2CCN(c3ccccc3O)CC2)cc(-c2ccc(Br)s2)oc1=O	88.1%	52.1%	74.8%	85.1%	–	13 µM	–	–	–
c1ccc2[nH]c(-c3ccc(N4CCN(c5ccc(-c6nc7ccccc7[nH]6)cc5)CC4)cc3)nc2c1	–	–	–	–	–	–	0.41 µM	–	–
Cc1ccc(-c2cc(N3CCN(c4ccccc4O)CC3)c(C#N)c(=O)o2)cc1	72.8%	54.7%	77.3%	83.2%	–	13 µM	–	–	–
N#Cc1c(N2CCN(c3ccccc3Cl)CC2)cc(-c2ccc(Br)cc2)oc1=O	66.5%	57.9%	60.5%	68.5%	–	–	–	–	–
N#Cc1c(N2CCN(c3ccccc3O)CC2)cc(-c2ccc(Cl)cc2)oc1=O	25%	–	–	–	inactive	–	–	inactive	inactive
N#Cc1c(N2CCN(c3cccc(Cl)c3)CC2)cc(-c2ccccc2)oc1=O	57.3%	44%	47.4%	72.1%	–	–	–	–	–
COc1ccccc1N1CCN(c2cc(-c3cccs3)oc(=O)c2C#N)CC1	62.2%	48.1%	52.2%	71.2%	–	–	–	–	–
COc1ccccc1N1CCN(c2cc(-c3ccc(Br)cc3)oc(=O)c2C#N)CC1	61.2%	56.6%	43.3%	58.3%	–	–	–	–	–
N#Cc1c(N2CCN(c3ccccc3O)CC2)cc(-c2cccc3ccccc23)oc1=O	78.6%	77.3%	71.4%	80.8%	–	13 µM	–	–	–
N#Cc1c(N2CCN(c3ccccc3O)CC2)cc(-c2cccs2)c2c1CSC2	4.8%	–	60.1%	79.3%	inactive	–	–	–	–
COc1ccc(-c2cc(N3CCN(c4ccccc4Cl)CC3)c(C#N)c(=O)o2)cc1	69.2%	60.3%	51%	62.5%	–	–	–	–	–
